Assay results published in ChEMBL document CHEMBL5724801, “EUbOPEN Chemogenomics Library - Multiplex” (2024).
“And” between values parts separate entries of the source, which are not always exact repeats. Equal entries are not always repeated.

Test system: U2OS
Test: Multiplex assay against U2OS
Type: toxicity, cell-based
Conditions: human
In short: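 Phenotypes for tubulin, mitochondrial mass and membrane permeability are expressed as per cents of healthy-nucleus cells. Cells were stained live at seeding with Hoechst33342, BioTracker Green Microtubule Cytoskeleton Dye, MitoTracker Red and Annexin V Alexa Fluor 680, then imaged after compound addition on a CQ1 microscope at 37°C and 5% CO2. Machine-learning gating in CellPathfinder separated Hoechst high-intensity objects from normal cells, divided normal cells by nuclear state (healthy, pyknosed, fragmented) and divided pyknosed cells into mitotic or apoptotic.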

[1] = 12 h, 1 µM, compound concentration 1 uM
[2] = 12 h, 10 µM, compound concentration 10 uM
[3] = 24 h, 1 µM, compound concentration 1 uM
[4] = 24 h, 10 µM, compound concentration 10 uM
[5] = 48 h, 1 µM, compound concentration 1 uM
[6] = 48 h, 10 µM, compound concentration 10 uM

CC(C)c1ccc(/C=N/NC(=O)c2ccc(O)cc2)cc1
Population Apoptotic (%) [1]: 41.67% and 26.09%
Population Fragmented Nuclei (%) [1]: 0.58% and 4.67%
Population Healthy Nuclei (%) [1]: 88.92% and 80%
Population Hoechst High Intensity Objects (%) [1]: 0%
Population Membrane Permeable-Phenotype (%) [1]: 2.62% and 5.83%
Population Mitochondria Different-Phenotype (%) [1]: 0% and 12.5%
Population Mitotic Cells (%) [1]: 58.33% and 73.91%
Population Normal (%) [1]: 100%
Population Pyknosed Nuclei (%) [1]: 10.5% and 15.33%
Population Tubulin-Different-Phenotype (%) [1]: 1.64% and 1.67%
Total Cell Count [1]: 343 and 150
Population Apoptotic (%) [2]: 32.5% and 45%
Population Fragmented Nuclei (%) [2]: 1.02% and 0%
Population Healthy Nuclei (%) [2]: 88.75% and 85.4%
Population Hoechst High Intensity Objects (%) [2]: 0%
Population Membrane Permeable-Phenotype (%) [2]: 2.88% and 2.56%
Population Mitochondria Different-Phenotype (%) [2]: 0% and 5.98%
Population Mitotic Cells (%) [2]: 67.5% and 55%
Population Normal (%) [2]: 100%
Population Pyknosed Nuclei (%) [2]: 10.23% and 14.6%
Population Tubulin-Different-Phenotype (%) [2]: 2.59% and 0%
Total Cell Count [2]: 391 and 137
Population Apoptotic (%) [3]: 30.95% and 46.15%
Population Fragmented Nuclei (%) [3]: 2.35% and 1.61%
Population Healthy Nuclei (%) [3]: 88.68% and 84.41%
Population Hoechst High Intensity Objects (%) [3]: 0%
Population Membrane Permeable-Phenotype (%) [3]: 1.69% and 3.18%
Population Mitochondria Different-Phenotype (%) [3]: 0.48% and 8.92%
Population Mitotic Cells (%) [3]: 69.05% and 53.85%
Population Normal (%) [3]: 100%
Population Pyknosed Nuclei (%) [3]: 8.97% and 13.98%
Population Tubulin-Different-Phenotype (%) [3]: 1.69% and 0.64%
Total Cell Count [3]: 468 and 186
Population Apoptotic (%) [4]: 51.02% and 50%
Population Fragmented Nuclei (%) [4]: 1.12% and 2.26%
Population Healthy Nuclei (%) [4]: 89.72% and 86.44%
Population Hoechst High Intensity Objects (%) [4]: 0%
Population Membrane Permeable-Phenotype (%) [4]: 1.88% and 2.61%
Population Mitochondria Different-Phenotype (%) [4]: 0% and 3.92%
Population Mitotic Cells (%) [4]: 48.98% and 50%
Population Normal (%) [4]: 100%
Population Pyknosed Nuclei (%) [4]: 9.16% and 11.3%
Population Tubulin-Different-Phenotype (%) [4]: 1.25% and 0%
Population Apoptotic (%) [5]: 38.46% and 51.11%
Population Fragmented Nuclei (%) [5]: 2.73% and 1.73%
Population Healthy Nuclei (%) [5]: 87.74% and 85.3%
Population Hoechst High Intensity Objects (%) [5]: 0.1% and 0%
Population Membrane Permeable-Phenotype (%) [5]: 0.6% and 3.04%
Population Mitochondria Different-Phenotype (%) [5]: 0.12% and 6.42%
Population Mitotic Cells (%) [5]: 61.54% and 48.89%
Population Normal (%) [5]: 99.9% and 100%
Population Pyknosed Nuclei (%) [5]: 9.54% and 12.97%
Population Tubulin-Different-Phenotype (%) [5]: 0.6% and 1.35%
Total Cell Count [5]: 955 and 347
Population Apoptotic (%) [6]: 46.51% and 53.12%
Population Fragmented Nuclei (%) [6]: 4.03% and 1.37%
Population Healthy Nuclei (%) [6]: 87.3% and 87.67%
Population Hoechst High Intensity Objects (%) [6]: 0%
Population Membrane Permeable-Phenotype (%) [6]: 1.15% and 3.52%
Population Mitochondria Different-Phenotype (%) [6]: 0% and 5.47%
Population Mitotic Cells (%) [6]: 53.49% and 46.88%
Population Normal (%) [6]: 100%
Population Pyknosed Nuclei (%) [6]: 8.67% and 10.96%
Population Tubulin-Different-Phenotype (%) [6]: 1.39% and 0%

O=C1NCc2ccc3c(-c4cccc(Cl)c4)c[nH]c3c21
Population Apoptotic (%) [1]: 16.88% and 44.83%
Population Fragmented Nuclei (%) [1]: 2.23% and 1.96%
Population Healthy Nuclei (%) [1]: 76.32% and 79.08%
Population Hoechst High Intensity Objects (%) [1]: 0%
Population Membrane Permeable-Phenotype (%) [1]: 1.46% and 3.31%
Population Mitochondria Different-Phenotype (%) [1]: 0% and 8.26%
Population Mitotic Cells (%) [1]: 83.12% and 55.17%
Population Normal (%) [1]: 100%
Population Pyknosed Nuclei (%) [1]: 21.45% and 18.95%
Population Tubulin-Different-Phenotype (%) [1]: 1.46% and 2.48%
Total Cell Count [1]: 359 and 153
Population Apoptotic (%) [2]: 31.03% and 23.81%
Population Fragmented Nuclei (%) [2]: 0.99% and 2.27%
Population Healthy Nuclei (%) [2]: 79.87% and 81.82%
Population Hoechst High Intensity Objects (%) [2]: 0%
Population Membrane Permeable-Phenotype (%) [2]: 2.89% and 3.7%
Population Mitochondria Different-Phenotype (%) [2]: 0% and 15.74%
Population Mitotic Cells (%) [2]: 68.97% and 76.19%
Population Normal (%) [2]: 100%
Population Pyknosed Nuclei (%) [2]: 19.14% and 15.91%
Population Tubulin-Different-Phenotype (%) [2]: 2.07% and 0.93%
Total Cell Count [2]: 303 and 132
Population Apoptotic (%) [3]: 34.38% and 19.64%
Population Fragmented Nuclei (%) [3]: 3.92% and 1.72%
Population Healthy Nuclei (%) [3]: 66.59% and 66.09%
Population Hoechst High Intensity Objects (%) [3]: 0% and 0.57%
Population Membrane Permeable-Phenotype (%) [3]: 0.69% and 3.48%
Population Mitochondria Different-Phenotype (%) [3]: 0% and 8.7%
Population Mitotic Cells (%) [3]: 65.62% and 80.36%
Population Normal (%) [3]: 100% and 99.43%
Population Pyknosed Nuclei (%) [3]: 29.49% and 32.18%
Population Tubulin-Different-Phenotype (%) [3]: 1.73% and 2.61%
Total Cell Count [3]: 434 and 175
Population Apoptotic (%) [4]: 50% and 28.3%
Population Fragmented Nuclei (%) [4]: 4.05% and 5.47%
Population Healthy Nuclei (%) [4]: 49.22% and 53.12%
Population Hoechst High Intensity Objects (%) [4]: 0.62% and 0%
Population Membrane Permeable-Phenotype (%) [4]: 0.63% and 8.82%
Population Mitochondria Different-Phenotype (%) [4]: 0% and 8.82%
Population Mitotic Cells (%) [4]: 50% and 71.7%
Population Normal (%) [4]: 99.38% and 100%
Population Pyknosed Nuclei (%) [4]: 46.73% and 41.41%
Population Tubulin-Different-Phenotype (%) [4]: 1.27% and 1.47%
Total Cell Count [4]: 323 and 128
Population Apoptotic (%) [5]: 63.69% and 70.59%
Population Fragmented Nuclei (%) [5]: 9.74% and 8.94%
Population Healthy Nuclei (%) [5]: 47.18% and 43.58%
Population Hoechst High Intensity Objects (%) [5]: 0%
Population Membrane Permeable-Phenotype (%) [5]: 1.63% and 6.41%
Population Mitotic Cells (%) [5]: 36.31% and 29.41%
Population Normal (%) [5]: 100%
Population Pyknosed Nuclei (%) [5]: 43.08% and 47.49%
Population Tubulin-Different-Phenotype (%) [5]: 6.52% and 2.56%
Total Cell Count [5]: 390 and 179
Population Apoptotic (%) [6]: 70.56% and 84.62%
Population Fragmented Nuclei (%) [6]: 6.99% and 3.12%
Population Healthy Nuclei (%) [6]: 38.3% and 46.09%
Population Hoechst High Intensity Objects (%) [6]: 0%
Population Membrane Permeable-Phenotype (%) [6]: 2.38% and 6.78%
Population Mitotic Cells (%) [6]: 29.44% and 15.38%
Population Normal (%) [6]: 100%
Population Pyknosed Nuclei (%) [6]: 54.71% and 50.78%
Population Tubulin-Different-Phenotype (%) [6]: 10.32% and 5.08%
Total Cell Count [6]: 329 and 128
